PostGolgi ctrl – growth of the yeast control strain, post-Golgi counter-screen; efflux-deficient yeast background strain, growth absorbance A615, 16 h; inhibition, % at 10 µM; 98,000 compounds, 5% hits
Ecoli tolC – growth inhibitors of E. coli BW25113 tolC mutant. OD615. growth inhibition, % at 10 µM (by protocol). 65,000 compounds, 2.2% hits. AID 573;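 active = growth inhibition at or above a cutoff equal to the mean over every tested compound plus 3 SD, cut at about 60% in these data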;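 also: growth measured after 20 h incubation at 37 °C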
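test system = E. coli BW25113 ΔtolC::kan bacteria | medium = LB with kanamycin 50 µg/mL | signal = OD at 615 nm | schedule = 37 °C, 20 h exposure | evaluation = % inhibition of E. coli growth | compound dosing = one dose of 10 µM final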
PostGolgi yeast – growth inhibition of a yeast mutant, post-Golgi transport screen | post-Golgi transport phenotypic cell assay | inhibition, % at 10 µM | 98,000 compounds, 0.9% hits;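 also: yeast cells grown in 1536-well plates; yeast grown about 18 h at 30C before absorbance read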
Cav32 inh – human Cav3.2 channel inhibition, primary screen; 100,000 compounds, 4% hits; Cav3.2-expressing cells, Fluo-4 calcium fluorescence FDSS; active compounds read low; B-score at 10 µM;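 active = single-dose well whose peak fluorescence ratio is a statistical outlier from its plate by either plate-standardised score or position-corrected B-score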
PTK2B oligo ant – blocks oligomerization of human Pyk2 in cells. 99,000 compounds, 0.83% hits. Q293 cells, Pyk2 FERM NanoBiT luminescence; active compounds read low. z-score (the deposit names both 25 µM and 10 µM);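 active = Z-score of -3 or lower, scaled per plate to the spread of control and sample wells; inactive = z-score above -3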;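 also: negative z-score means lost luminescence so less FERM oligomerization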
E coli WT exp – E. coli BW25113 growth inhibition, expanded screen; 98,000 compounds, 0.15% hits; growth inhibition, % at 100 µM; OD600 absorbance;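 active = growth inhibition above about 50% at one test dose, limit read from the data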;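 also: growth measured after 20 h incubation at 37 °C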
Starred values were filed as active, the others as inactive; nt = no result shown. The list is not random: actives were taken first. Their share in the collection is about 8.7%. Rule as the data show it, unless noted: active = inhibition above about 30%; inactive = the rest.

SMILES	PostGolgi ctrl	Ecoli tolC	PostGolgi yeast	Cav32 inh	PTK2B oligo ant	E coli WT exp
c1ccc(-n2nnnc2Oc2cccc3cccnc23)cc1	29	91*	-3	-0.8	-0.91	1
O=C(COc1ccc(S(=O)(=O)N2CCCCC2)cc1)NCc1cccnc1	-3	nt	-13	-0.5	0.55	2
COc1ccc2cc(C3(C)NC(=O)N(CC(=O)Nc4c(C)n(C)n(-c5ccccc5)c4=O)C3=O)ccc2c1 (stereo not drawn)	nt	nt	nt	nt	1.2	nt
Cc1ccc(C(c2nnnn2CC2CCCO2)N2CCN(c3cccc(C)c3C)CC2)cc1 (stereo not drawn)	27	8	0	nt	-3.4*	-13
O=C(CSc1nnc(-c2ccc(S(=O)(=O)N3CCCC3)cc2)o1)NCc1ccco1	-1	-3	-3	0.26	-0.12	-7
NC1=NC[C@@H](Cc2ccc(O)cc2)N1CCCCC1CCCCC1	nt	nt	nt	-1.5	nt	nt
CCCCn1c2c(c(=N)c3c1CCC3)CCC2	10	16	0	0.016	-1.3	8
Cn1c(CC(=O)Nc2ccc(Cl)c(Cl)c2)nnc1SCC(=O)N1CCN(c2ccccc2)CC1	36*	nt	3	-4.2	-0.64	-5
N#CCSc1nc(Nc2ccc3c(c2)OCO3)c2ccccc2n1	28	8	-5	0.97	-4.2*	-13
O=C(Nc1ccc2c(c1)OCO2)C(c1ccccc1)N1CCCCC1 (stereo not drawn)	17	5	-6	-2.8	nt	6
O=S(=O)(Nc1nnc(-c2ccccc2)s1)c1ccc(Cl)cc1	10	87*	19	nt	-1.6	5
NC(=O)CSc1nnc(COc2ccccc2)n1C1CCCCC1	nt	5	nt	nt	0.49	nt
COc1ccccc1N1CCN(Cc2nc(N)nc(Nc3ccc(C)c(Cl)c3)n2)CC1	2	69*	-11	-5.7*	-1.2	3
NC(=O)c1ccccc1NC(=O)/C=C/c1cccc(Cl)c1	27	nt	5	-1.4	-3.2*	-5
CCN=c1sc2ccccc2n1CC(O)COc1ccccc1 (stereo not drawn)	25	nt	6	-4.2*	0.65	17
Cc1ccc(C(=O)NCCSc2ccc(Cl)cc2)cc1S(=O)(=O)Nc1ccccc1	12	nt	-5	-2.8	-1.6	-25
O=C(CSc1ncc(-c2ccccc2)n1-c1ccccc1)NCc1ccco1	8	-1	0	-2.6	-1.9	4
CCOC(=O)CCc1c(C)c2ccc(O)cc2oc1=O	7	2	-2	0.16	-0.49	-3
O=C(CSc1nnc(-c2cc3ccccc3cc2O)n1Cc1ccco1)c1ccc(F)cc1	80*	48	-3	-4*	-0.76	-18
O=C(Nn1cnnc1)c1ccccc1-c1ccccc1	30	-13	-9	0.046	-0.35	5
COc1cc(=O)n(C)c2ccccc12	7	nt	5	0.44	0.68	-3
N#CC(C(=O)NCc1ccco1)c1nc2ccccc2nc1N1CCOCC1 (stereo not drawn)	22	7	10	-3.6*	-1.2	-7
Cc1oc2cc(O)cc(C)c2c(=O)c1-c1cnn(-c2ccccc2)c1	10	7	-6	nt	-3.8*	-4
Cc1cccc(C)c1OCC(=O)N/N=C/c1ccc2c(c1)OCO2	1	nt	5	-1.3	0.9	-1
COC(=O)c1cc2c(-c3ccccc3)c(C)c3ccccn3c-2c1C(=O)OC	42*	nt	5	-0.19	0.63	-9
SMILES	PostGolgi ctrl	Ecoli tolC	PostGolgi yeast	Cav32 inh	PTK2B oligo ant	E coli WT exp
CC(=O)N1CCCc2ccccc21	-5	nt	-8	0.78	-0.16	10
Cc1cc(C(=O)OCC(=O)N(C)C2CCS(=O)(=O)C2)c(C)n1-c1ccccc1 (stereo not drawn)	2	-2	5	1.6	0.33	4
Cc1cc(NC(=O)CSc2nnc(-c3ccc(Br)o3)n2Cc2ccccc2)no1	11	nt	6	-5*	0.52	-1
COc1ccccc1-c1cc(C(=O)N2CCN(c3ccccc3OC)CC2)no1	38*	64*	4	-3	-2.9	-8
Cc1cc(C(=O)NCCCN2CCN(C3CCCCC3)CC2)n(-c2ccccc2)n1	21	-5	-2	1.8	nt	2
O=C(N1CCN(Cc2ccccc2)CC1)C12CC3CC(CC(C3)C1)C2	5	33	-2	0.088	-0.06	17
CN=c1scc(C)n1/N=C/c1ccc(O)cc1	1	22	0	1.1	0.93	-5
CCN(CCNC(=O)C1CCN(Cc2nc(-c3cccc(Cl)c3)oc2C)CC1)c1ccccc1	25	65*	-1	-6.9*	0.32	9
O=C(NCCO)c1ccc2nc(-c3ccco3)c(-c3ccco3)nc2c1	2	nt	-12	0.5	-1.2	1
Cc1c(C(=O)O)c(-c2ccccc2)nn1-c1ccccc1	4	-5	-4	-4.3*	-0.11	-14
Fc1ccc(C(CCCn2nnc(-c3cccnc3)n2)c2ccc(F)cc2)cc1	15	nt	-8	-4.2*	-3.7*	-6
CC1(C)Cc2c(C#N)c(SCCC#N)nc(N3CCOCC3)c2CS1	9	2	13	-3.9*	-0.76	5
N#Cc1c(NC(=O)CN2C(=O)c3ccccc3C2=O)oc(-c2ccccc2)c1-c1ccccc1	nt	nt	nt	-4*	-2.4	nt
CCc1n[nH]c2c1/C(=N\O)CC(C)(C)C2	2	-2	98*	0.36	1.9	5
O=[N+]([O-])c1ccc2nc(-c3ccc(Cl)cc3)n(OCc3ccccc3)c2c1	8	nt	0	nt	-3.1*	-10
CC(C)(C)C1CCc2[nH]nc(C(=O)O)c2C1 (stereo not drawn)	-8	6	-4	1.1	-0.15	-2
Cc1ccc(NS(=O)(=O)c2cc(C(=O)N3CCOCC3)ccc2C)cc1	7	11	48*	-0.5	-0.81	2
Cc1ccc(/C(O)=C2\C(=O)C(=O)N(c3cc(C)on3)C2c2cccc(Br)c2)cc1 (stereo not drawn)	-1	65*	2	-3.7*	-0.65	-7
COc1ccc(N(CC(=O)Nc2ccccc2C(=O)NCc2ccco2)S(C)(=O)=O)cc1	-1	nt	1	0.79	-0.09	3
COc1ccc(CCN2C(=O)c3[nH]nc(-c4ccccc4O)c3C2c2cccc(O)c2)cc1OC (stereo not drawn)	6	50	7	-3.3	-3.8*	11
Cc1ccc(Cl)cc1NC(=O)CC(O)(C(F)(F)F)C(F)(F)F	28	99*	9	-2.7*	-0.47	31
Cn1c(=O)c2c(nc(NCCc3ccccc3)n2Cc2ccc(F)cc2)n(C)c1=O	13	11	2	-0.33	nt	-2
CCc1nc(N2CCCCC2)c2oc3ccccc3c2n1	21	100*	-1	-1.2	-0.21	-6

Compound activity as filed in PubChem BioAssay.
